These entries were drawn from the full list.
PGC1a Ac signal = raises PGC1a acetylation signal in U2OS cells. U2OS PGC1a acetylation AlphaScreen, overnight. 350,000 compounds, 0.21% hits. AID 651723. activation, % at 15.6 µM;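 active = every replicate reaching activation of at least 50%, whatever the mean replicate activation; inconclusive = replicates that disagree or another doubt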;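 note: hits raise the AlphaScreen acetylation signal above neutral controls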
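System: Flag-PGC1a/GCN5 U2OS cells | Quantity: 7000 cells/well | Times: Overnight compound treatment, 37 °C | Measured by: AlphaScreen proximity luminescence, anti-acetyl-lysine antibody | Dosing: One concentration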
Hep G6PC suppr = PGC-1a acetylation activators affecting G6PC expression in hepatocytes | shares compounds with PGC1a Ac signal | primary mouse hepatocytes, G6PC mRNA qPCR, forskolin | G6PC suppression (normalized activity, % of positive control; higher = more suppression), % at 26 µM | 240 tested, under 10 active | AID 743463;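 active = dose curves showing G6PC suppression whose half-maximal dose is at most twice the top valid dose; inconclusive = flat curves with moderate negative activity, or unreliable fits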;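 note: G6PC expression relative to GAPDH housekeeping gene as delta delta Ct; 0% = median of neutral control wells and 100% = median of positive control wells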
Hep PCK1 suppr = hepatocyte PCK1 expression change via PGC-1a acetylation activation; shares compounds with PGC1a Ac signal; primary mouse hepatocytes, PCK1 mRNA qPCR, forskolin-stimulated; PCK1 expression decrease, unspecified at 26 µM; 230 tested, under 10 active; AID 743465;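 active = compounds lowering PCK1 expression whose fitted half-maximal concentration is at most twice the top tested dose; inconclusive = flat fit with moderate opposite-direction effect, or poor fit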;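 note: values are delta delta Ct of PCK1 relative to GAPDH; higher delta delta Ct means lower PCK1 expression so positive values indicate hits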
PGC1a hep suppr = hepatocyte PGC-1a expression change via PGC-1a acetylation activation. AID 743467. shares compounds with PGC1a Ac signal. 240 tested, under 10 active. primary mouse hepatocytes, PGC-1a mRNA qPCR, forskolin; top dose 26 µM. max activity (PGC-1a expression decrease), %;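 active = compound lowering PGC-1a expression with fitted half-maximal concentration at most twice its top tested dose; inconclusive = flat curve with moderate opposite-direction effect, or poor fit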;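 note: 0% = neutral control wells median and 100% = positive control wells median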
The depositor's hits bear a star; [ ] = remark or other dose.

`Cc1noc(C)c1S(=O)(=O)Nc1cccc2c1O[C@@H](CN(C)Cc1ccncc1)[C@@H](C)CN([C@@H](C)CO)C2=O` gave PGC1a Ac signal -51.0.
`CCC(=O)N1C[C@H](C)[C@@H](OC)CN(C)C(=O)c2cc(NC(=O)Nc3cccc(F)c3)ccc2OC[C@H]1C` gave PGC1a Ac signal -55.0.
Screening O=C(c1ccco1)N1N=C(c2ccc(Cl)cc2)CC1(O)C(F)(F)F (stereo unspecified) returned PGC1a Ac signal -42.3.
Screening COc1cc(NC(=O)c2cccs2)c(OC)cc1NC(=O)CCC(=O)Nc1ccc2ncccc2c1 returned PGC1a Ac signal 366.0*, Hep G6PC suppr 188.8, Hep PCK1 suppr inconclusive and PGC1a hep suppr inconclusive.
`CN1/C(=C/C(=O)c2nc(S(C)(=O)=O)ncc2Cl)C(C)(C)c2ccccc21` gave PGC1a Ac signal -83.4.
`C[C@@H]1CN([C@H](C)CO)C(=O)c2cc(N(C)C)ccc2O[C@@H](C)CCCCO[C@H]1CN(C)C(=O)Nc1ccccc1` gave PGC1a Ac signal 67.1*, Hep G6PC suppr -5.2[23.5 µM], Hep PCK1 suppr -7.95[23.5 µM] and PGC1a hep suppr 16.9.
`COc1ccc(C(c2nnnn2C2CCCC2)N2CCC(C)CC2)c(OC)c1` (stereo unspecified) gave PGC1a Ac signal 100.2*, Hep G6PC suppr 99.7, Hep PCK1 suppr 137 and PGC1a hep suppr 133.9.
Screening O=C(Cc1ccccc1)Nc1ccc(NC(=O)c2ccco2)nc1 returned PGC1a Ac signal inconclusive, Hep G6PC suppr -6.5, Hep PCK1 suppr -48.1 and PGC1a hep suppr 84.2.
Cc1ccsc1C(=O)Nc1cc(Cl)ccc1-n1cncn1 was read as PGC1a Ac signal -61.0.
For C[C@@H]1CN([C@@H](C)CO)S(=O)(=O)c2ccc(-c3ccc(F)cc3)cc2O[C@H]1CN(C)C(=O)C1CCCCC1 the results were PGC1a Ac signal -64.1.
COc1ccc(S(=O)(=O)NNC(=O)c2csc(-n3nc(C)cc3C(F)(F)F)n2)cc1 was read as PGC1a Ac signal -53.8, Hep G6PC suppr 29.3, Hep PCK1 suppr -10.3 and PGC1a hep suppr 122.5.
`CCOC(=O)C1(CC2CCCCO2)CCN(C(=O)Nc2ccc(SC)cc2)CC1` (stereo unspecified) gave PGC1a Ac signal -55.7.
`C#CC(=O)N(c1ccc(OC)cc1OC)C(C(=O)NC1CCCC1)c1cccs1` (stereo unspecified) gave PGC1a Ac signal -94.5.
CC(=O)C1=C(O)C(=O)N(Cc2ccco2)C1c1cccc(F)c1 (stereo unspecified) was read as PGC1a Ac signal -51.3.
`CC(=O)Nc1ccc(C(=O)OC2CCOC2=O)cc1` (stereo unspecified) gave PGC1a Ac signal -46.9.
`COCC(=O)N1CC(=O)N2[C@@H](CO)[C@H](c3ccc(-c4ccncc4)cc3)[C@@H]2C1` gave PGC1a Ac signal -102.2.
For C=C1C(=O)C23CCC4C(C)(C(=O)OC)CCCC4(C)C2CCC1(O)C3 (stereo unspecified) the results were PGC1a Ac signal -76.3.
Screening CSC1SCC2C(=O)N(C)C(C(C)C)C(=O)OCC(NC(=O)c3cnc4ccccc4n3)C(=O)NC(C)C(=O)N(C)C1C(=O)N(C)C(C(C)C)C(=O)OCC(NC(=O)c1cnc3ccccc3n1)C(=O)NC(C)C(=O)N2C (stereo unspecified) returned PGC1a Ac signal -39.2.
Screening CN1C(=O)c2ccccc2C(C(=O)O)C1c1cccc([N+](=O)[O-])c1 (stereo unspecified) returned PGC1a Ac signal -43.6.
C[C@@H]1CCCCO[C@@H](CN(C)C)[C@@H](C)CN([C@H](C)CO)C(=O)c2cc(NS(=O)(=O)c3ccc(Cl)cc3)ccc2O1 was read as PGC1a Ac signal -44.5.
Screening Cc1ccccc1S(=O)(=O)N[C@H]1CC[C@H](CCn2cc(Cc3ccccc3)nn2)O[C@@H]1CO returned PGC1a Ac signal -60.9.
`COc1ccc(N(C(=O)c2csnn2)C(C(=O)NC2CCCC2)c2cccs2)cc1` (stereo unspecified) gave PGC1a Ac signal 53.1*, Hep G6PC suppr 33.1 and PGC1a hep suppr inconclusive.
Screening O=C(CN1CCC(n2cnc3cccnc32)CC1)NCc1cccs1 returned Hep G6PC suppr 17.4, Hep PCK1 suppr 29.6 and PGC1a hep suppr 37.5.
`CC(C)C#Cc1ccc2c(c1)O[C@@H](CN(C)Cc1ccccc1)[C@@H](C)CN([C@@H](C)CO)S2(=O)=O` gave PGC1a Ac signal -98.6.
For COc1ccc2c(c1)C(C)=CC(C)(C)N2S(=O)(=O)c1ccc(Br)cc1 the results were PGC1a Ac signal 83.0*, Hep PCK1 suppr 149 and PGC1a hep suppr 42.7.
COC(=O)C[C@@H]1C[C@H]2c3cc(NC(=O)Nc4ccc(C(F)(F)F)cc4)ccc3O[C@H]2[C@H](CO)O1 was read as PGC1a Ac signal inconclusive, Hep G6PC suppr 6.1[23.5 µM], Hep PCK1 suppr -9.52[23.5 µM] and PGC1a hep suppr 24.8.
`O=C1C=CCCN1C(=O)/C=C/c1cccc(Br)c1` gave PGC1a Ac signal -46.4.
`Cc1ccc(NC(=O)c2c(C)nn(-c3ccccc3)c2Cl)c(C)c1` gave PGC1a Ac signal -41.3.
For CN1CCN(/N=C/c2ccc(N(c3ccccc3)c3ccccc3)cc2)CC1 the results were PGC1a Ac signal -56.4.

Bioassay records from PubChem BioAssay.
